Assay results as given in PMC6945494 (Biomaterials, 2019).
Values after ≈ are worked out from the molar mass of the structure shown. Where two headings read alike, the source gives them in different places. Each block holds one molecule with its values, some of them ahead of it.

How the values were obtained:
HIV-1ADA [1] = assay: Long-term antiretroviral efficacy in MDM; type: cell-based
Summary of the method: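 Human monocytes from leukapheresis, purified by elutriation and differentiated 7 days in DMEM with 10% heat-inactivated human serum and 1000 U/mL MCSF. MDM were exposed to 100 μM test compound for 8 h, washed, and kept drug-free with half-media changes every other day. On days 1–30 they were challenged with HIV-1ADA at MOI 0.1 for 16 h. RT activity in fluids on day 10; PFA-fixed cells stained for p24.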

HIV-1NL4–3-eGFP = assay: microbe, parasite or virus in culture; type: cell-based; details: Human immunodeficiency virus 1, T-cell, 240 h, read-out: EC50 (RT activity)
HIV-1ADA [2] = assay: EC50 by HIV-1 RT activity in MDM; type: cell-based; details: read-out: EC50 (HIV-1 RT activity)
[3] = Solubility in water and 1-octanol; type: physicochemical
Summary of the method: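 Excess test compound or parent nucleoside was added to water or 1-octanol to give saturated solutions. These were mixed 24 h at room temperature, then centrifuged at 14,000 × g for 10 min to remove undissolved drug. Supernatant concentration was quantified by UPLC-TUV.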

MDM [4] = assay: Cellular drug uptake and retention in MDM; type: cell-based, human
MDM [5] = assay: MTT cell viability assay in MDM; type: cell-based, human; details: for effect on mitochondrial reductase activity (MTT): 10–400 μM
[6] = Pharmacokinetics and biodistribution after a single IM injection; type: in vivo, Sprague Dawley rats; details: rat
[7] = Prodrug chemical stability at acid, alkaline and neutral pH; type: physicochemical; details: room temperature; for prodrug degraded: after 24 h
[8] = Plasma stability, animal plasma; type: in vitro ADME, rat, mouse; details: rodent, dog, rabbit and monkey plasma, after 24 h at 37 °C
Summary of the method: (§1)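 Plasma (100 μL) was spiked with 1 μM test compound at 37 °C. It was stopped at 0, 2, 6 and 24 h with 1 mL methanol and 3 min vortexing. Heat-inactivated plasma under identical conditions separated chemical from enzymatic loss. After centrifugation at 15,000 g for 10 min, supernatant was diluted in 80% methanol with internal standard. Analysed by UPLC-MS/MS.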

[9] = Plasma stability, human plasma; type: in vitro ADME; details: 37 °C; for chemical stability in plasma: up to 24 h, 1 μM
Summary of the method: as §1

Structure (SMILES): Nc1nc(=O)n([C@@H]2CS[C@H](CO)O2)cc1F [FTC, emtricitabine]
inhibition at 100 µM (HIV-1ADA [1]; Human immunodeficiency virus 1, 8 h, read-out: protection (viral inhibition)): 40% | viral inhibition (HIV-1ADA [1]; MDM, single 8 h treatment 100 μM, challenge at time points later than day one): no viral inhibition | EC50 (HIV-1NL4–3-eGFP): 25.7 nM | EC50 (HIV-1ADA [2]; Human immunodeficiency virus 1, 240 h): 0.5 nM | concentration not affecting cell viability (LiveDead staining) (CEM-ss CD4+ T-cells; human): ≤ 200 µM | solubility at 24 h ([3]; 1-octanol): 0.97 ± 0.027 mg/mL (≈ 3.92 mM) | solubility at 24 h ([3]; water): 143 ± 11.2 mg/mL (≈ 578 mM) | intracellular drug concentration (uptake) (MDM [4]; 100 μM, over 8 h): < 0.1 nmoles/10^6 cells | intracellular drug (retention) (MDM [4]; at 8 h): undetectable | effect on mitochondrial reductase activity (MTT) (MDM [5]): No effects | concentration at 7 days ([6]; male, Sprague Dawley, whole blood, intramuscular, 45 mg/kg FTC-equivalent): < 2 ng/mL | drug concentrations in blood and tissues over time (in words) ([6]; single IM 45 mg/kg): declined to undetectable levels within a day | FTC-TP levels in lymph node and spleen cells ([6]; single IM 45 mg/kg FTC equivalents, day 28 / one month): undetectable levels | drug levels in tissues (in words) ([6]; single IM 45 mg/kg, lymph nodes, spleen, liver): rapidly fell below the limit of quantitation

prodrug degraded ([7]; acidic pH (0.1 M HCl)): 10% | prodrug degraded ([7]; alkaline pH (0.1 M NaOH)): 10% | chemical stability at neutral pH ([7]; neutral pH (water)): stable over 7 days | degradation in plasma (in words) [8]: high | EC50 (HIV-1ADA [2]; HIV-1ADA in MDM, MOI 0.1, 10 days): 0.11 nM | chemical stability in plasma ([9]; heat inactivated human plasma): over 90% | plasma stability (in words) ([9]; normal and heat inactivated human plasma, over 24 h): remained stable | chemical stability in plasma ([9]; normal human plasma): over 90% | fold improvement in octanol solubility compared to FTC ([3]; 1-octanol): 90 fold | octanol solubility ([3]; 1-octanol, saturated solution mixed 24 h): 87.56 ± 0.236 mg/mL | fold decrease in aqueous solubility compared to FTC ([3]; water): 4000 fold | aqueous solubility ([3]; water, saturated solution mixed 24 h): 0.0366 ± 0.0093 mg/mL (≈ 0.0426 mM)
Structure (SMILES): CCCCCCCCCCCCCCCCCCCCCCOC(=O)[C@H](Cc1ccccc1)NP(=O)(OC[C@@H]1O[C@H](n2cc(F)c(N)nc2=O)CS1)Oc1ccccc1 (stereo partly drawn) [M2FTC]
concentration not affecting cell viability (LiveDead staining) (CEM-ss CD4+ T-cells): ≤ 200 µM | effect on mitochondrial reductase activity (MTT) (MDM [5]): No effects | non-cytotoxic concentration (MTT) (MDM [5]; 24 h treatment): ≤ 100 µM | effect on cell viability (MTT) (MDM [5]; above 100 μM): slight reduction in cell viability
